Calls of active or inactive are those of the source. The rule behind the calls is not given here. Where a SMILES comes first, the peptide text is derived from it. The star is where a group is joined. Boc = CC(C)(C)OC(=O)* Where only a bound is given, the exact number is not on record here.

The test system of test [1] is Rattus norvegicus. The experiment in a line: Compound was evaluated for the antagonist activity (ED50) against gastrin-induced acid secretion in the anesthetized rat. Format: functional. The method in brief: (§1)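 Urethane-anaesthetized rats (ip) with the stomach continuously perfused at 30 °C with propionate-succinate solution. Cumulative pH was recorded over time as the index of acid secretion. Compound in alkaline aqueous solution was given as an iv bolus together with (Leu15)-human gastrin I, usually 80 pmol. H+ output, taken from the stimulated minus basal trace, was expressed as % inhibition relative to gastrin alone.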

The nature of test [2]: Compound was evaluated for the inhibition of [125 I](Nle12)HG-13 binding to isolated gastric mucosa cells. More on the design: species or system Oryctolagus cuniculus. The note with it: in the assay text read “(Nle11)” for “(Nle12)”. The method in brief:
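Dispersed rabbit fundic mucosal cells (collagenase/EDTA digestion, mixed population with about 45% parietal cells) were incubated in Hepes-buffered Earle's medium with 0.2% BSA, pH 7.4. Incubation was 30 min at 37 °C with 20 pM mono-iodinated (Nle11)-HG-13 (chloramine T labelling) plus varied peptide concentrations. Nonsaturable binding was defined with 1 × 10^-6 M unlabeled (Nle11)-HG-13.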

In test [3] the test system is Rattus norvegicus. Briefly: Compound was evaluated for the antagonist activity (ED50) against gastrin-induced acid secretion in the anesthetized rat; Inactive. Format: functional, organism-based. In outline: as §1

In turn, `CC(C)C[C@H](NC(=O)[C@H](Cc1c[nH]c2ccccc12)NC(=O)OC(C)(C)C)C(=O)N[C@@H](CC(=O)O)C(=O)OCCc1ccc(F)cc1` displayed an ED50 in test [1] of 0.08 mg/kg.

In test [2], `CC(C)C[C@H](NC(=O)[C@H](Cc1c[nH]c2ccccc12)NC(=O)OC(C)(C)C)C(=O)N[C@@H](CC(=O)O)C(=O)N[C@@H](Cc1ccccc1)C(N)=O` (Boc-WLDF-NH2) gave an IC50 of 500 nM. This lies in the sub-micromolar range.

Turning to `CC(C)C[C@H](NC(=O)[C@@H](Cc1c[nH]c2ccccc12)NC(=O)OC(C)(C)C)C(=O)N[C@@H](CC(=O)O)C(=O)OCCc1ccccc1`, in test [1], the ED50 turned out to be 0.8 mg/kg.

For the molecule `CC(C)C[C@H](NC(=O)[C@H](Cc1c[nH]c2ccccc12)NC(=O)CCNC(=O)OC(C)(C)C)C(=O)N[C@H](CC(=O)O)C(=O)OCCc1ccccc1`, the ED50 in test [1] turned out to be 0.08 mg/kg.

In the case of `CC(C)C[C@H](NC[C@H](Cc1c[nH]c2ccccc12)NC(=O)OC(C)(C)C)C(=O)N[C@@H](CC(=O)O)C(=O)OCCc1ccccc1`, the ED50 in test [1] turned out to be 1 mg/kg.

`CC(C)C[C@H](NC(=O)[C@H](Cc1c[nH]c2ccccc12)NC(=O)CCNC(=O)OC(C)(C)C)C(=O)N[C@@H](CC(=O)O)C(=O)OCCc1ccc(F)cc1` had an ED50 in test [1] of 0.02 mg/kg.

In turn, `CC(C)C[C@H](NC[C@H](Cc1c[nH]c2ccccc12)NC(=O)OC(C)(C)C)C(=O)N[C@@H](CC(=O)O)C(=O)OCCc1ccc(F)cc1` registered an ED50 in test [1] of 0.1 mg/kg.

Molecule `CC(C)C[C@H](NC(=O)[C@@H](Cc1c[nH]c2ccccc12)NC(=O)CCNC(=O)OC(C)(C)C)C(=O)N[C@H](CC(=O)O)C(=O)NC(Cc1ccccc1)C(N)=O` (some centres not stated) returned an IC50 in test [2] of 50 nM.

On to `CC(C)C[C@H](NC(=O)[C@H](Cc1c[nH]c2ccccc12)NC(=O)OC(C)(C)C)C(=O)N[C@@H](CC(=O)O)C(=O)OCCc1ccccc1`, for which it took a dose of 0.1 mg/kg to reach the 50% effect level in test [1] (ED50). Moreover, the IC50 in test [2] is 750 nM.

In turn, `CC(C)C[C@H](NC(=O)[C@H](Cc1c[nH]c2ccccc12)NC(=O)OC(C)(C)C)C(=O)N[C@@H](CC(=O)O)C(=O)OCCc1cccc(C(F)(F)F)c1` returned an ED50 in test [1] above 1 mg/kg.

For `CC(C)C[C@H](NC(=O)OC(C)(C)C)C(=O)N[C@@H](CC(=O)O)C(=O)OCCc1ccccc1`, the ED50 entry in test [3] is “inactive”.

Consider `CC(C)C[C@H](NC(=O)[C@H](Cc1c[nH]c2ccccc12)NC(=O)OC(C)(C)C)C(=O)N[C@@H](CC(=O)O)C(=O)OCCc1ccccc1C(F)(F)F`, for which the ED50 in test [1] came to 1.5 mg/kg.

`CC(C)C[C@H](NC(=O)[C@@H](Cc1c[nH]c2ccccc12)NC(=O)CCNC(=O)OC(C)(C)C)C(=O)N[C@H](CC(=O)O)C(=O)OCCc1ccccc1` had an ED50 in test [1] of 0.04 mg/kg. The same molecule yielded an IC50 in test [2] of 75 nM.

In test [1], `CC(C)C[C@H](NC(=O)[C@H](Cc1c[nH]c2ccccc12)NC(=O)OC(C)(C)C)C(=O)N[C@@H](CC(=O)O)C(=O)OCCc1ccccc1F` came in with an ED50 of 0.1 mg/kg.

For `CC(C)C[C@@H](NC(=O)[C@H](Cc1c[nH]c2ccccc12)NC(=O)OC(C)(C)C)C(=O)N[C@H](CC(=O)OCCc1ccc(F)cc1)C(=O)O`, in test [3], the ED50 result is “inactive”.

A word on the ED50: it is the dose at which the effect has come halfway, by size or by number of responders. Broadly, the IC50 is the concentration needed to halve the response being measured. A low value points to greater potency.

The record behind these values is ChEMBL document CHEMBL1123477, “Phenethyl ester derivative analogues of the C-terminal tetrapeptide of gastrin as potent gastrin antagonists” (J Med Chem, 1986).
